Experimental data taken from PMC3761190 (The British Journal of Dermatology, 2013).
Where two headings read alike, the source gives them in different places.

Legend:
[1] = tested on: plaque psoriasis; conditions: cited from earlier work; for Mean total lesion score decrease from baseline: week 4
[2] = tested on: psoriasis; conditions: week 4; 13-point scale; cited from earlier work
[3] = Plasma pharmacokinetics after 4 weeks of topical treatment; type: in vivo, human; conditions: approx. 1.5% BSA, comparator Pfizer, data on file
In short: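 Adults with mild-to-moderate chronic plaque psoriasis applied test-compound ointment (one formulation 2%, 20 mg g−1) twice daily for 4 weeks at 3 mg cm−2 to a fixed 300 cm2 area. Week-4 plasma sampled predose and 1, 2, 4–9 h post-dose.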

Question: With `N#CC[C@H](C1CCCC1)n1cc(-c2ncnc3[nH]ccc23)cn1` [INCB018424] as the compound, how does the “Tolerability of topical application” value ([1]; cream, 4 weeks) read?
Answer: well tolerated

Question: And the “Mean total lesion score decrease from baseline” value ([1]; 1.0% cream daily)?
Answer: 53%

Question: And the “Mean total lesion score decrease from baseline” value ([1]; 1.5% cream twice daily)?
Answer: 54%

Question: For `CCC(=O)OCC(=O)[C@@]1(OC(=O)CC)[C@@H](C)C[C@H]2[C@@H]3CCC4=CC(=O)C=C[C@]4(C)[C@@]3(F)[C@@H](O)C[C@@]21C` [betamethasone dipropionate], which “Total lesion sum score percentage change from baseline” value [2] is on record?
Answer: –41%

Question: For `C[C@@H]1CCN(C(=O)CC#N)C[C@@H]1N(C)c1ncnc2[nH]ccc12` [tofacitinib, Tofacitinib], which “Mean systemic exposure lower than with oral tofacitinib 2 mg twice daily” value [3] is on record?
Answer: approximately 40 fold
